Measured values: ChEMBL document CHEMBL3745707 (Bioorg Med Chem, 2016)
The source made the active and inactive calls. The rule behind the calls is not given here.

Tests used:
[1] = target: Serine/threonine-protein kinase PLK1 (Homo sapiens) (UniProt P53350)
[2] = target: High affinity nerve growth factor receptor (Homo sapiens, UniProt P04629); assay: Inhibition of human TRKA using poly[Glu:Tyr] (4:1) as substrate
[3] = target: Testis-specific serine/threonine-protein kinase 3 (Homo sapiens, UniProt Q96PN8); assay: Inhibition of human TSSK3 using [KKKVSRSGLYRSPSMPENLNRPR] as substrate
[4] = target: Glycogen synthase kinase-3 alpha (Homo sapiens, UniProt P49840); assay: Inhibition of human GSK3alpha using [YRRAAVPPSPSLSRHSSPHQ(pS)EDEEE] as substrate
[5] = target: Cyclin-Y/Cyclin-dependent kinase 16 (Homo sapiens, UniProt Q00536); assay: Inhibition of human CDK16/cyclin Y using RP protein as substrate; type: protein-complex assay
[6] = target: Fibroblast growth factor receptor 3 (Homo sapiens, UniProt P22607); assay: Inhibition of human FGFR3 using poly[Glu:Tyr] (4:1) as substrate
[7] = target: T1, Serine/threonine-protein kinase PLK2 (Homo sapiens, UniProt Q9NYY3)
Target sequence in this assay (Q9NYY3 whole entry, looked up): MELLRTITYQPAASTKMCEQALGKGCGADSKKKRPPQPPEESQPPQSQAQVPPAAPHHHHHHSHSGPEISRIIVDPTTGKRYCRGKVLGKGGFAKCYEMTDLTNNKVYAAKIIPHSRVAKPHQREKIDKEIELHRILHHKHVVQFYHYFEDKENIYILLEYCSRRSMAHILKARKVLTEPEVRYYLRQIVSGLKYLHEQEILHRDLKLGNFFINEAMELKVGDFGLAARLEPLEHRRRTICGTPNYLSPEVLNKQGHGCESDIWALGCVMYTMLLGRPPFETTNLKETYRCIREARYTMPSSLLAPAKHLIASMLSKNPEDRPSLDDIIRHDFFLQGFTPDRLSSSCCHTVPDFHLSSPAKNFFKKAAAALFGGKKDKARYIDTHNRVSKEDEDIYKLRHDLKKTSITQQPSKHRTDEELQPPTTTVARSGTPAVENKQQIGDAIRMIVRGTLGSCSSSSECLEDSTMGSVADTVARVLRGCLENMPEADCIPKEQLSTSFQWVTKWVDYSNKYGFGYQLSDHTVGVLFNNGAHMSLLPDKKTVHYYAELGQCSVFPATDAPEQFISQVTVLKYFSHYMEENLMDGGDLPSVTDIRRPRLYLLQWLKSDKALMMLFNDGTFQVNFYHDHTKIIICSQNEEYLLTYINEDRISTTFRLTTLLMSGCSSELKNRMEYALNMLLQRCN

[8] = target: T1, Serine/threonine-protein kinase PLK2; assay: Inhibition of human recombinant PLK2 using recombinant dephosphorylated bovine alpha- casein as substrate after 30 mins by scintillation counting analysis in presence of gamma-32P-ATP
Target sequence in this assay (Q9NYY3 whole entry): as the sequence (Q9NYY3 whole entry, looked up) above

[9] = target: Serine/threonine-protein kinase Nek9 (Homo sapiens, UniProt Q8TD19); assay: Inhibition of human NEK9 using MBP as substrate
[10] = target: Fibroblast growth factor receptor 1 (Homo sapiens, UniProt P11362); assay: Inhibition of human FGFR1 using [KKKSPGEYVNIEFG] as substrate
[11] = target: Receptor-type tyrosine-protein kinase FLT3 (Homo sapiens, UniProt P36888); assay: Inhibition of human FLT3 using [EAIYAAPFAKKK] as substrate
[12] = target: T1, Serine/threonine-protein kinase PLK2; assay: Inhibition of human PLK2 using casein as substrate
Target sequence in this assay (Q9NYY3 whole entry): as the sequence (Q9NYY3 whole entry, looked up) above

[13] = target: T2, Tubulin (Bos taurus) (UniProt Q6B856+Q862L2+Q862F3); assay: Inhibition of bovine MAP rich tubulin polymerization at 10 uM measured every 2 mins for 30 mins by UV-visible spectrophotometric analysis; type: protein assay
How it was run: (§1)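 MAP-rich bovine tubulin at 1.5 mg/mL in 80 mM PIPES pH 6.9, 1 mM GTP, 0.5 mM EGTA, 2 mM MgCl₂. Briefly preincubated with agent or DMSO, then polymerized at 37 °C in a spectrophotometer. Absorbance recorded every 2 min for 30 min; n = 3.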

[14] = target: TRAF2 and NCK-interacting protein kinase (Homo sapiens, UniProt Q9UKE5); assay: Inhibition of human TNIK using [RLGRDKYKTLRQIRQ] as substrate
[15] = target: Serine/threonine-protein kinase Nek2 (Homo sapiens, UniProt P51955); assay: Inhibition of human NEK2 using MBP as substrate
[16] = target: Mitogen-activated protein kinase 14 (Homo sapiens, UniProt Q16539); assay: Inhibition of human P38alpha using MBP as substrate
[17] = system: Mus musculus; assay: Toxicity in NCR nu/nu mouse xenografted with human MDA-MB-231 cells assessed as change in body weight at 75 mg/kg, ip administered alternative day; type: organism-based; conditions: in vivo
[18] = target: Ribosomal protein S6 kinase alpha-1 (Homo sapiens, UniProt Q15418); assay: Inhibition of human RSK1 using [KKLNRTLSVA] as substrate
[19] = target: Ephrin type-A receptor 6 (Homo sapiens, UniProt Q9UF33); assay: Inhibition of human EPHA6 using poly[Glu:Tyr] (4:1) as substrate
[20] = target: Serine/threonine-protein kinase Nek5 (Homo sapiens, UniProt Q6P3R8); assay: Inhibition of human NEK5 using MBP as substrate
[21] = system: U2OS; assay: Induction of apoptosis in human U2OS cells assessed as increase in caspase 3/7 activity after 24 hrs by caspase Glo assay; type: functional, cell-based
How it was run: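 U2OS cells (DMEM, 10% FBS, 37 °C, 5% CO₂) plated at 1–3 × 10⁴ cells/well, left overnight, then exposed 24 h to increasing concentrations, with DMSO control. Caspase 3/7 activity read by Caspase-Glo luminescence; viability measured in parallel with Cell Titer Blue fluorescence.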

[22] = target: Serine/threonine-protein kinase Nek1 (Homo sapiens, UniProt Q96PY6); assay: Inhibition of human NEK1 using MBP as substrate
[23] = target: T2, Tubulin (Bos taurus); assay: Inhibition of bovine MAP rich tubulin polymerization at 1 uM measured every 2 mins for 30 mins by UV-visible spectrophotometric analysis; type: protein assay
How it was run: as §1

[24] = system: NCI-H1975; assay: cells; type: functional; conditions: Homo sapiens, NCI-H1975, 72 h
[25] = system: K562; assay: cells; type: functional, cell-based; conditions: Homo sapiens, K562, 72 h
[26] = system: MCF7; assay: cells; type: functional; conditions: Homo sapiens, MCF7, 72 h
[27] = cells; type: functional, U-87MG ATCC; conditions: Homo sapiens, U-87 MG, 72 h
[28] = cells; type: functional; conditions: Homo sapiens, Granta-519, 72 h
[29] = system: A549; assay: cells; type: functional; conditions: Homo sapiens, A549, 72 h
[30] = cells; type: functional; conditions: Homo sapiens, SK-OV-3, 72 h
[31] = system: U2OS; assay: cells; type: functional; conditions: Homo sapiens, 72 h
[32] = system: Raji; assay: cells; type: functional; conditions: Homo sapiens, 72 h
[33] = cells; type: functional; conditions: Homo sapiens, COLO 205, 72 h
[34] = cells; type: functional; conditions: Homo sapiens, MIA PaCa-2, 72 h
[35] = system: SK-MEL-28; assay: cells; type: functional; conditions: Homo sapiens, SK-MEL-28, 72 h
[36] = system: HeLa; assay: cells; type: functional; conditions: Homo sapiens, 72 h
[37] = cells; type: functional, cell-based; conditions: Homo sapiens, DU-145, 72 h
[38] = cells; type: functional; conditions: Homo sapiens, BT-474, 72 h

Chain of Cyclin-Y/Cyclin-dependent kinase 16 (Q00536 whole entry): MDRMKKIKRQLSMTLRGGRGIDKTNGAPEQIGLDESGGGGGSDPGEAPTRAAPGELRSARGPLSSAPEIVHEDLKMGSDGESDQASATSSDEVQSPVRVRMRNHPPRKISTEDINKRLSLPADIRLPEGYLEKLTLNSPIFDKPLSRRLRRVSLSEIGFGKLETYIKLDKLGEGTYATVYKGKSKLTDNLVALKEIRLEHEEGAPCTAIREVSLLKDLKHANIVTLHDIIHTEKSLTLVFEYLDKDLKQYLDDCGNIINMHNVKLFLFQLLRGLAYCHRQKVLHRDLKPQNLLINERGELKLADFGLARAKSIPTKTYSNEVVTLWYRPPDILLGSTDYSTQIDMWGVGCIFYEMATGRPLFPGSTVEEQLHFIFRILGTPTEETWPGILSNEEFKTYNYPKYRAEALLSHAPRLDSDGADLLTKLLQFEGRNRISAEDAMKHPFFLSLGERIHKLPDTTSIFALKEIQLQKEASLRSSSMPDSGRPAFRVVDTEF
Chain of Cyclin-Y/Cyclin-dependent kinase 16 (Q8ND76 whole entry, further chain): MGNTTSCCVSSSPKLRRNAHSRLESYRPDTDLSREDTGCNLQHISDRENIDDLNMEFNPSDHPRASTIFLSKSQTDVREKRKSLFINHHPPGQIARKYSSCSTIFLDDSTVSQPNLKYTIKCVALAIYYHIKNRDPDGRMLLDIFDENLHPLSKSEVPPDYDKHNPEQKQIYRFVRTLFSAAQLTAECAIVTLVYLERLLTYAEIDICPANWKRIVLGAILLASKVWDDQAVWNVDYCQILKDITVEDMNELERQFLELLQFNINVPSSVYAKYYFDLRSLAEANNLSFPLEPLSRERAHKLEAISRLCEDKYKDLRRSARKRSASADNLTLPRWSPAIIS
Chain of Receptor-type tyrosine-protein kinase FLT3 (P36888 whole entry): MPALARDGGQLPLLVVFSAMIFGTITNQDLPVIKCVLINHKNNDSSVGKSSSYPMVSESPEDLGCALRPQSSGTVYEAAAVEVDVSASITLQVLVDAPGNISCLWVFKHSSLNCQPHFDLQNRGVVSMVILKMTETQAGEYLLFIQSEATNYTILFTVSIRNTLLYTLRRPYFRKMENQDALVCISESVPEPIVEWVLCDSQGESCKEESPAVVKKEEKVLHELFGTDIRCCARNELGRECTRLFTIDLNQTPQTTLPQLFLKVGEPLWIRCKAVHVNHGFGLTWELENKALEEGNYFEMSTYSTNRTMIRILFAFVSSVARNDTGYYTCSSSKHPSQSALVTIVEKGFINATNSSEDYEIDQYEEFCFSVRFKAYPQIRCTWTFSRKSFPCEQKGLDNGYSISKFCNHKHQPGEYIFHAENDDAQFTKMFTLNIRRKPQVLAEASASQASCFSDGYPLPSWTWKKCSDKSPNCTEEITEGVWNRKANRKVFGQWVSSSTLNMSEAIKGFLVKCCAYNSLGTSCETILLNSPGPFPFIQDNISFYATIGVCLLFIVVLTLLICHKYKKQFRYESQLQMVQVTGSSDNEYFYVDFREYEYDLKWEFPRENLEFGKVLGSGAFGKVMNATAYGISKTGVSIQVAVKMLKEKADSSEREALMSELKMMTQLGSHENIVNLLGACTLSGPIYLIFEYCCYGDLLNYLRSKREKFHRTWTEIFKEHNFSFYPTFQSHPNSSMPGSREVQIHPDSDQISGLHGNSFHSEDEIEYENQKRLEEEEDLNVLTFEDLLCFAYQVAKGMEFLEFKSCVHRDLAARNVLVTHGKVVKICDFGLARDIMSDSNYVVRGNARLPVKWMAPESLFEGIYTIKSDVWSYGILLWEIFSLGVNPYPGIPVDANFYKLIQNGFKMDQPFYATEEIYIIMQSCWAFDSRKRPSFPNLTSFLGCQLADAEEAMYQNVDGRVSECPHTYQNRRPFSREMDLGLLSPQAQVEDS
Chain of Mitogen-activated protein kinase 14 (Q16539 whole entry): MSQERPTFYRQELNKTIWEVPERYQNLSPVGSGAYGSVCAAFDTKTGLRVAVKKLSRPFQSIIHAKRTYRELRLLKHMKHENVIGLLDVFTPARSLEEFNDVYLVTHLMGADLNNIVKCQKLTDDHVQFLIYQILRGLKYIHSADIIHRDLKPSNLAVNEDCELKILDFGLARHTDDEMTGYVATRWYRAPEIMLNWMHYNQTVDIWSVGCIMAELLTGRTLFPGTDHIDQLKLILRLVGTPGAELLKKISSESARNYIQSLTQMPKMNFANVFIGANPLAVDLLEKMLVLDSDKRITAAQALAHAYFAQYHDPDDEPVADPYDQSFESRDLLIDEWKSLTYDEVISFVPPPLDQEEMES
Chain of Serine/threonine-protein kinase Nek5 (Q6P3R8 whole entry): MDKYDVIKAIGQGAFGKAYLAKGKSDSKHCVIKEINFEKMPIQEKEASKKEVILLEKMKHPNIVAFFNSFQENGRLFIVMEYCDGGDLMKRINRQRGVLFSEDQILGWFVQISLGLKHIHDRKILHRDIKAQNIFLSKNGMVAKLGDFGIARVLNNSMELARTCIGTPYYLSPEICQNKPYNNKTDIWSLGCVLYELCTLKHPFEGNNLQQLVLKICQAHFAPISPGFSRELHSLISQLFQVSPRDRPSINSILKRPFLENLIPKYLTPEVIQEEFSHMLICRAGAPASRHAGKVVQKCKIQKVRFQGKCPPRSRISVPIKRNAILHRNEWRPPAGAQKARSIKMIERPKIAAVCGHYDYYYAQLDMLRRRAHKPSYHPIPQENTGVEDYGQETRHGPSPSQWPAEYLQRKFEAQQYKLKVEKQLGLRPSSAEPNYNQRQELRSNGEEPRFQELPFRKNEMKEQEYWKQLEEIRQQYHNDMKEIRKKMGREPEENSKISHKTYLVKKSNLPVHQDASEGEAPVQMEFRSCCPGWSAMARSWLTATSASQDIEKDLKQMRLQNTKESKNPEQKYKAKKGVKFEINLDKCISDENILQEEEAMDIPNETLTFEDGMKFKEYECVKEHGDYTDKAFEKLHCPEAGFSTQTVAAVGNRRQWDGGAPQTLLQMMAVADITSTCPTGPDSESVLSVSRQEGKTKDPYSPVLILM
Chain of Serine/threonine-protein kinase Nek1 (Q96PY6 whole entry): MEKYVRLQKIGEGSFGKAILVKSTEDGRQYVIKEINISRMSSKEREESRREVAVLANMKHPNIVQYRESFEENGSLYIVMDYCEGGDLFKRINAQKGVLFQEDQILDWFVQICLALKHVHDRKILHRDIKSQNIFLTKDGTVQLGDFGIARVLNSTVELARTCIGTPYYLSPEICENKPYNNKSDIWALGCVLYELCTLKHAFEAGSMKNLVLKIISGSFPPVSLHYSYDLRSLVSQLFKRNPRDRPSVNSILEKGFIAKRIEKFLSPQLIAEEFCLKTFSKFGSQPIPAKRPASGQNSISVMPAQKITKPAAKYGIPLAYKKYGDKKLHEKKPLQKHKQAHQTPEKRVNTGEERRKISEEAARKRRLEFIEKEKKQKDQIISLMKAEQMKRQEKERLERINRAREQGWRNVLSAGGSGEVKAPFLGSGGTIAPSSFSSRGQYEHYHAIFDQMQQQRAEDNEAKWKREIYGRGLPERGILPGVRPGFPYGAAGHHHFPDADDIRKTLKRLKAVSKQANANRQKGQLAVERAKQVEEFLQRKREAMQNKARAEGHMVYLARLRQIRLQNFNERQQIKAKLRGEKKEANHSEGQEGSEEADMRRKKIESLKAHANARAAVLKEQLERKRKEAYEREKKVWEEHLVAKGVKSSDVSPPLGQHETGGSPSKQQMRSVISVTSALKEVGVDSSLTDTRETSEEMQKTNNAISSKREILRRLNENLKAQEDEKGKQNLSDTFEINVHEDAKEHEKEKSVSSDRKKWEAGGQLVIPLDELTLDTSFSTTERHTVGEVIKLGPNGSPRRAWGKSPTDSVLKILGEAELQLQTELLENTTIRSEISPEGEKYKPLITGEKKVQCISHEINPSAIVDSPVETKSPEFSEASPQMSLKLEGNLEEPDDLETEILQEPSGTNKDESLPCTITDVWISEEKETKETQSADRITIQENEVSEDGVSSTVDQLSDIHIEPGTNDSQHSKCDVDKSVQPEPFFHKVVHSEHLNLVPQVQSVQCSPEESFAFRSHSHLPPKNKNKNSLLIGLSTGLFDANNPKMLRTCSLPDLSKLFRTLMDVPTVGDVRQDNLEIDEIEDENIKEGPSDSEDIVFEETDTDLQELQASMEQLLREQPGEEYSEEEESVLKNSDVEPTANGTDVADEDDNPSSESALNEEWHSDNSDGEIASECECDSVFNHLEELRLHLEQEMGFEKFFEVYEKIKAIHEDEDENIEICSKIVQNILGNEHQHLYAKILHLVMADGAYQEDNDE

| IC50 [8] [µM] | inhibition [13] | GI50 [24] [µM] | IC50 [25] [µM] | GI50 [26] [µM] | GI50 [29] [µM] | GI50 [31] [µM] | GI50 [32] [µM] | GI50 [35] [µM] | GI50 [36] [µM] | IC50 [37] [µM] | Compound | ΔTm [7] [°C] | Activity [21] | GI50 [27] [µM] | GI50 [28] [µM] | GI50 [30] [µM] | GI50 [33] [µM] | GI50 [34] [µM] | GI50 [38] [µM] | other results |
| --- | --- | --- | --- | --- | --- | --- | --- | --- | --- | --- | --- | --- | --- | --- | --- | --- | --- | --- | --- | --- |
| – | – | – | – | – | – | – | – | – | – | – | CC[C@]1(O)C[C@H]2CN(CCc3c([nH]c4ccccc34)[C@@](C(=O)OC)(c3cc4c(cc3OC)N(C=O)[C@H]3[C@@](O)(C(=O)OC)[C@H](OC(C)=O)[C@]5(CC)C=CCN6CC[C@]43[C@@H]65)C2)C1 | – | – | – | – | – | – | – | – | inhibition [23]: Active |
| 0.47 | Active | 0.75 | 0.1 | 0.5 | 0.75 | 0.35 | 0.5 | 0.5 | 0.75 | 0.25 | Cn1c(=O)c(S(=O)(=O)c2ccc(O)cc2)cc2cnc(Nc3ccc4[nH]ccc4c3)nc21 | – | – | 1 | 0.25 | 0.75 | 0.25 | 0.1 | 0.2 | – |
| – | – | – | – | – | – | – | – | – | – | – | CC[C@@H]1C(=O)N(C)c2cnc(Nc3ccc(C(=O)NC4CCN(C)CC4)cc3OC)nc2N1C1CCCC1 | 12.3 | – | – | – | – | – | – | – | – |
| – | Active | 0.75 | 0.6 | 0.5 | 2.5 | 0.35 | 0.4 | 0.5 | 0.5 | 0.15 | Cn1c(=O)c(S(=O)(=O)c2ccc(OC(=O)CCCCC3SCC4NC(=O)NC43)cc2)cc2cnc(Nc3ccc4[nH]ccc4c3)nc21 (stereo not given) | – | – | 1 | 0.5 | 0.4 | 0.5 | 0.1 | 0.25 | – |
| 1.07 | Active | 0.1 | 0.2 | 0.25 | 0.2 | 0.055 | 0.1 | 0.3 | 0.075 | 0.3 | Cn1c(=O)c(S(=O)(=O)c2ccc(F)cc2)cc2cnc(Nc3ccc4[nH]ccc4c3)nc21 | – | Dose-dependent effect | 0.4 | 0.06 | 0.2 | 0.2 | 0.075 | 0.2 | – |

| Compound | IC50 [8] [µM] | inhibition [13] | GI50 [24] [µM] | IC50 [25] [µM] | GI50 [26] [µM] | GI50 [29] [µM] | GI50 [31] [µM] | GI50 [32] [µM] | GI50 [35] [µM] | GI50 [36] [µM] | IC50 [37] [µM] | ΔTm [7] [°C] | Activity [21] | GI50 [27] [µM] | GI50 [28] [µM] | GI50 [30] [µM] | GI50 [33] [µM] | GI50 [34] [µM] | GI50 [38] [µM] | other results |
| --- | --- | --- | --- | --- | --- | --- | --- | --- | --- | --- | --- | --- | --- | --- | --- | --- | --- | --- | --- | --- |
| Cn1c(=O)c(S(=O)(=O)c2ccc(F)cc2F)cc2cnc(Nc3ccc4[nH]ccc4c3)nc21 | 0.31 | inactive | – | – | – | – | – | – | – | – | – | 4.1 | Dose-dependent effect | – | – | – | – | – | – | ΔTm [1]: 0.2 °C; IC50 [2]: > 5 µM; IC50 [3]: > 5 µM; IC50 [4]: > 5 µM; IC50 [5]: > 10 µM; IC50 [6]: > 5 µM; IC50 [9]: > 5 µM; IC50 [10]: > 5 µM; IC50 [11]: > 5 µM; IC50 [12]: 0.374 µM; IC50 [14]: > 5 µM; IC50 [15]: 1.83 µM; IC50 [16]: > 10 µM; Activity [17]: Non-toxic; IC50 [18]: > 5 µM; IC50 [19]: > 5 µM; IC50 [20]: 4.42 µM; IC50 [22]: 0.63 µM |
